# Reference: ChEMBL document CHEMBL4312005, “Optimization of pyrrolizine-based Schiff bases with 4-thiazolidinone motif: Design, synthesis and investigation of cytotoxicity and anti-inflammatory potency” (Eur J Med Chem, 2020)
# What was measured:
# [1] = molecular target: T1, 3-phosphoinositide-dependent protein kinase 1 (Homo sapiens) (UniProt O15530); experiment: Inhibition of recombinant human N-terminal His-tagged full length PDK1 expressed in baculovirus infected Sf9 insect cells assessed as enzyme activity incubated for 15 mins by [gamma-33]ATP based scintillation counting method relative to control; set-up: scale not given: the % may be the effect or the level left
# T1 sequence (whole entry): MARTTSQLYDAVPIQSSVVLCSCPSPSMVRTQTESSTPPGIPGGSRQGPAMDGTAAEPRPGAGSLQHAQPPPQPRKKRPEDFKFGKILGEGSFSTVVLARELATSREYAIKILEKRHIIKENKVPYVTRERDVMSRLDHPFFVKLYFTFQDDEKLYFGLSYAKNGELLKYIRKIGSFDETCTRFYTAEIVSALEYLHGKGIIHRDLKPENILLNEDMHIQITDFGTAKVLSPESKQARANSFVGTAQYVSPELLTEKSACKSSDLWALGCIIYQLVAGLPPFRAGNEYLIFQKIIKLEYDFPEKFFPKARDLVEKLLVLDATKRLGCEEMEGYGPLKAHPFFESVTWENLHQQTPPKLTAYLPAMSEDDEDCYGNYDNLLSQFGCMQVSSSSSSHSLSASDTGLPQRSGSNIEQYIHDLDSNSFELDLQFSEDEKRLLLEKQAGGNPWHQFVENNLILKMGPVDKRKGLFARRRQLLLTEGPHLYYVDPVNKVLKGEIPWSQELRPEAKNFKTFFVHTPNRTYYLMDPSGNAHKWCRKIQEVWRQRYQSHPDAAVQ
# [2] = molecular target: Tyrosine-protein kinase Blk (Homo sapiens) (UniProt P51451); experiment: Inhibition of recombinant human N-terminal GST-tagged full length BLK expressed in baculovirus infected Sf9 insect cells assessed as enzyme activity incubated for 15 mins by [gamma-33]ATP based scintillation counting method relative to control; set-up: scale not given: the % may be the effect or the level left
# Tyrosine-protein kinase Blk (Homo sapiens), sequence (P51451 2-505 limits assumed): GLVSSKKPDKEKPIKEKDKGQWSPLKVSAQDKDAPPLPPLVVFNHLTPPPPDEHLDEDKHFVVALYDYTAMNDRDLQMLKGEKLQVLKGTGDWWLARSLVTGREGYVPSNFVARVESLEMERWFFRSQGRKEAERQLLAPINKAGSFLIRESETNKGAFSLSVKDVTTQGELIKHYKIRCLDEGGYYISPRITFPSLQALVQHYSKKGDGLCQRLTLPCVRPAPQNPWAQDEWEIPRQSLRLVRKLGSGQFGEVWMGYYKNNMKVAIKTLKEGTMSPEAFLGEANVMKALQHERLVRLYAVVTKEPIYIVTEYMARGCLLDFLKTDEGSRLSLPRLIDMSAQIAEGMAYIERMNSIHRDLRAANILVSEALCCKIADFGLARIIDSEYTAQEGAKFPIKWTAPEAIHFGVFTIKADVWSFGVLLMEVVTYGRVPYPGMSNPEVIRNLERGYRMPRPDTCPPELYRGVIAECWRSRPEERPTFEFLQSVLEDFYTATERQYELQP
# [3] = molecular target: Casein kinase I isoform alpha (Homo sapiens) (UniProt P48729); experiment: Inhibition of CK1alpha1 (unknown origin) assessed as enzyme activity incubated for 15 mins by [gamma-33]ATP based scintillation counting method relative to control; set-up: scale not given: the % may be the effect or the level left
# Casein kinase I isoform alpha (Homo sapiens), sequence (P48729 2-337 limits assumed): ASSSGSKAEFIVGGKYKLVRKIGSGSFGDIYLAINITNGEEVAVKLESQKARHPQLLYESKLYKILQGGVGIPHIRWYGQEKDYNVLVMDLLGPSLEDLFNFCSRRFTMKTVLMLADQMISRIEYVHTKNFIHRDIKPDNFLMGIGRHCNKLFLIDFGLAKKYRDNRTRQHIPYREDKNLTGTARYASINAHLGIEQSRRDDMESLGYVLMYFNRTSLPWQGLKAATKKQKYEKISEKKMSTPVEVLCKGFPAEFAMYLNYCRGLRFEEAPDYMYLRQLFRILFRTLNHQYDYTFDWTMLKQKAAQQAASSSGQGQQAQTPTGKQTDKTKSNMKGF
# [4] = molecular target: Glycogen synthase kinase-3 alpha (Homo sapiens) (UniProt P49840); experiment: Inhibition of recombinant human N-terminal GST-tagged full length GSK3alpha expressed in baculovirus infected Sf9 insect cells assessed as enzyme activity incubated for 15 mins by [gamma-33]ATP based scintillation counting method relative to control; set-up: scale not given: the % may be the effect or the level left
# Glycogen synthase kinase-3 alpha (Homo sapiens), sequence (P49840 2-483 limits assumed): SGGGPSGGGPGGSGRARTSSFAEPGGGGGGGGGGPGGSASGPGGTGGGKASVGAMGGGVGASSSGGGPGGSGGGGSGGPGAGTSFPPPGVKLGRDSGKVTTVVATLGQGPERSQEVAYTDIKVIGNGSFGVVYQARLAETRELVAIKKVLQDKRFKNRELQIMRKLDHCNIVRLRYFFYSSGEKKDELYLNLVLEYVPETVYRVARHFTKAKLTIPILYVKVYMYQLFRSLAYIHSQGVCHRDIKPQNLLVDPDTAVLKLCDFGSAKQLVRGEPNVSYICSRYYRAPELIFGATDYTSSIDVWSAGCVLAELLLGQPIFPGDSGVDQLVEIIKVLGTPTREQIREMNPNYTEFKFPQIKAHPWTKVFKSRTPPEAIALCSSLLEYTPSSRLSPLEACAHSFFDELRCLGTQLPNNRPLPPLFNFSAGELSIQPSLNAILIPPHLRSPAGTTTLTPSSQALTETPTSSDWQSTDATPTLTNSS
# [5] = molecular target: T2, Ephrin type-A receptor 1 (Homo sapiens) (UniProt P21709); experiment: Inhibition of recombinant human N-terminal GST-tagged EPHA1 (569 to end residues) expressed in baculovirus infected Sf9 insect cells assessed as enzyme activity incubated for 15 mins by [gamma-33]ATP based scintillation counting method relative to control; set-up: scale not given: the % may be the effect or the level left
# T2 sequence (whole entry): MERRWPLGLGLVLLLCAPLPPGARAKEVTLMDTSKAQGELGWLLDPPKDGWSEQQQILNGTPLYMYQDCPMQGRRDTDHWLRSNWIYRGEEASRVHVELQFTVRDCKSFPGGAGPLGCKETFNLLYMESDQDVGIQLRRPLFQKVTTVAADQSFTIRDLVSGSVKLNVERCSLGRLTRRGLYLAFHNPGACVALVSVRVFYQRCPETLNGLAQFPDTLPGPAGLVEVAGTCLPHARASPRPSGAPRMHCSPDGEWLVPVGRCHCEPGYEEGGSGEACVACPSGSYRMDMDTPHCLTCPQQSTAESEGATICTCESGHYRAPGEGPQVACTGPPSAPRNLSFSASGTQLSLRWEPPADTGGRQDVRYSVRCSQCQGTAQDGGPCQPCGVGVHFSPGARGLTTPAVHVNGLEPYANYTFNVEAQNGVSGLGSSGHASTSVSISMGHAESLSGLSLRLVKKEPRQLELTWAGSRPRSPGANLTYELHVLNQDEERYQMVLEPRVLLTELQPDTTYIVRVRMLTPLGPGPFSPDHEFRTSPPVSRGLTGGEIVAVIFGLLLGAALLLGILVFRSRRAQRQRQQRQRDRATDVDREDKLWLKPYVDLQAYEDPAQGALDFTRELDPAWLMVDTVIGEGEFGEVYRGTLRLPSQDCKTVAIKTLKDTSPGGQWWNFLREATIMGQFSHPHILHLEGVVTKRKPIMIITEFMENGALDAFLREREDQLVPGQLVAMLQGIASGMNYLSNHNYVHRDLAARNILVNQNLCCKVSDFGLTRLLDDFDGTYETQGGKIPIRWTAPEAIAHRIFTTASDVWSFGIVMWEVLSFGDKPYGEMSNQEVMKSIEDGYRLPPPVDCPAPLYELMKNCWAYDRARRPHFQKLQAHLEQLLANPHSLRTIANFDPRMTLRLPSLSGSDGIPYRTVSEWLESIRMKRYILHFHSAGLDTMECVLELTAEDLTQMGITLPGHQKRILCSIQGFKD
# [6] = molecular target: Vascular endothelial growth factor receptor 1 (Homo sapiens) (UniProt P17948); experiment: Inhibition of recombinant human N-terminal GST-tagged FLT1 (784 to end residues) expressed in baculovirus infected Sf9 insect cells assessed as enzyme activity incubated for 15 mins by [gamma-33]ATP based scintillation counting method relative to control; set-up: scale not given: the % may be the effect or the level left
# Vascular endothelial growth factor receptor 1 (Homo sapiens), sequence (P17948 whole entry): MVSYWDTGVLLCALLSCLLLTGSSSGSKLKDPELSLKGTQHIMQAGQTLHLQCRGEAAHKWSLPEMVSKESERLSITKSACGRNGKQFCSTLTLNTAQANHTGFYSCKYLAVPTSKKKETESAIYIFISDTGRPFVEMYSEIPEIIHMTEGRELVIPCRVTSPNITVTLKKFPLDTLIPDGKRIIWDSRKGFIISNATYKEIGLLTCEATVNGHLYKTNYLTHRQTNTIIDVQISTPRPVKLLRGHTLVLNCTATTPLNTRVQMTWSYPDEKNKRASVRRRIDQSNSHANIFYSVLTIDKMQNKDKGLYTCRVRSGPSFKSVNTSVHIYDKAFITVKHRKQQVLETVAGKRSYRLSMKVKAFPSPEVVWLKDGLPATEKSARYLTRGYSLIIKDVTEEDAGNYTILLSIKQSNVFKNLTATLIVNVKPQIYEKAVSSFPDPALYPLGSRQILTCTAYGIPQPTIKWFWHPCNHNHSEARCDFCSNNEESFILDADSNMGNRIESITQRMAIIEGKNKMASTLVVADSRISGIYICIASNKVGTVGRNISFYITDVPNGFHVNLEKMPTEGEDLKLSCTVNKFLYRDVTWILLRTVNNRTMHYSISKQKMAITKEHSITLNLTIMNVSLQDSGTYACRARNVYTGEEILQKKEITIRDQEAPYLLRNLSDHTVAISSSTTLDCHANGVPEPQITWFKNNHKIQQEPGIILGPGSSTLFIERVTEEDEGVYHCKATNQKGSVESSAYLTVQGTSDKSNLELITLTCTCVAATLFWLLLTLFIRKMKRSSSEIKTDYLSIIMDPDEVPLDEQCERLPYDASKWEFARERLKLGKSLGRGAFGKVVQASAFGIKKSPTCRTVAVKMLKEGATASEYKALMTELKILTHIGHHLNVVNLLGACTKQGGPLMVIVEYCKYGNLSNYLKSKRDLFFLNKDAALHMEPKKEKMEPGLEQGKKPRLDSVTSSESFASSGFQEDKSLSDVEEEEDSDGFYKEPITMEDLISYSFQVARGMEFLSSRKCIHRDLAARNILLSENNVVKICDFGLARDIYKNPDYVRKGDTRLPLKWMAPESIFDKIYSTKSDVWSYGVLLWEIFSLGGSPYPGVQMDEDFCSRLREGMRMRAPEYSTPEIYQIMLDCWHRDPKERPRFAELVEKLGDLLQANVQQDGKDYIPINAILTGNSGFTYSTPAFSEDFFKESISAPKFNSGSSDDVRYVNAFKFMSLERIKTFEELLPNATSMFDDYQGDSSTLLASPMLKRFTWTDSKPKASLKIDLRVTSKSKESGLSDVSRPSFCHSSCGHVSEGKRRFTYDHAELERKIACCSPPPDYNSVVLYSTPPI
# [7] = molecular target: Activin receptor type-1-like (Homo sapiens) (UniProt P37023); experiment: Inhibition of recombinant human N-terminal GST-tagged ALK1 (144 to end residues) expressed in baculovirus infected Sf9 insect cells assessed as enzyme activity incubated for 15 mins by [gamma-33]ATP based scintillation counting method relative to control; set-up: scale not given: the % may be the effect or the level left
# Activin receptor type-1-like (Homo sapiens), sequence (P37023 whole entry): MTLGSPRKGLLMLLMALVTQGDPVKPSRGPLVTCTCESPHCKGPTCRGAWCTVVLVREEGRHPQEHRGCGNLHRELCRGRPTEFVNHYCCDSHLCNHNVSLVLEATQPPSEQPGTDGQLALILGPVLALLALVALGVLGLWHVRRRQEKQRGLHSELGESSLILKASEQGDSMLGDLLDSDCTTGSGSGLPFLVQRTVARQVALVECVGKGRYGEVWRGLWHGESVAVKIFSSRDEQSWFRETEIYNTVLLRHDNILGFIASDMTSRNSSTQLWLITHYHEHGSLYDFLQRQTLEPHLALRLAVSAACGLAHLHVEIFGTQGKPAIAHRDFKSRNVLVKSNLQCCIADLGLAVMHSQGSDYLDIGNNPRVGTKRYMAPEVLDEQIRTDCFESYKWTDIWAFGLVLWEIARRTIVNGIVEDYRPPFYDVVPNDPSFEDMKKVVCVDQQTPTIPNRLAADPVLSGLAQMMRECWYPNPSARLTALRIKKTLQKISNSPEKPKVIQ
# [8] = molecular target: Ribosomal protein S6 kinase alpha-5 (Homo sapiens) (UniProt O75582); experiment: Inhibition of recombinant human N-terminal GST-tagged full length MSK1 expressed in baculovirus infected Sf9 insect cells assessed as enzyme activity incubated for 15 mins by [gamma-33]ATP based scintillation counting method relative to control; set-up: scale not given: the % may be the effect or the level left
# Ribosomal protein S6 kinase alpha-5 (Homo sapiens), sequence (O75582 whole entry, looked up): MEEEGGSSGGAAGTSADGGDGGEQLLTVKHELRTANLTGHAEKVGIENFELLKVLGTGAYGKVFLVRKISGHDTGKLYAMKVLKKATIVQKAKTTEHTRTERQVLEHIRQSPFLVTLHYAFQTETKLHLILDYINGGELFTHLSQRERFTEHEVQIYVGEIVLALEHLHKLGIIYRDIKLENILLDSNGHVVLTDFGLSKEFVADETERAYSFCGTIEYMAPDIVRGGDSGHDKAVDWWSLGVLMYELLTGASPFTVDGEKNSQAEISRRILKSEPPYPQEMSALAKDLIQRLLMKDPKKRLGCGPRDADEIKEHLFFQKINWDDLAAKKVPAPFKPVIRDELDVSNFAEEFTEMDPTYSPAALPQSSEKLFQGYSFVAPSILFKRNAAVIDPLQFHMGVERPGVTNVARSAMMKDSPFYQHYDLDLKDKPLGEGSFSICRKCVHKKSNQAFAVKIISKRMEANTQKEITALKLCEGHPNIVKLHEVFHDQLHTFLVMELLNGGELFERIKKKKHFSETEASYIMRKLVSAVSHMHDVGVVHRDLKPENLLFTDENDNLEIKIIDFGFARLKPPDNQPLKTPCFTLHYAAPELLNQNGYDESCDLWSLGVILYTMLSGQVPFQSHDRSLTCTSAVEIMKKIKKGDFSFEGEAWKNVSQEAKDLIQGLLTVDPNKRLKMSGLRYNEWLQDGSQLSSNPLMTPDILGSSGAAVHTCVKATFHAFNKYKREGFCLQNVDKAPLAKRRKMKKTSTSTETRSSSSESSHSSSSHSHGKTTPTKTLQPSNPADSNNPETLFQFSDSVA
# [9] = test system: HT-29; experiment: Antiproliferative activity against human HT-29 cells assessed as reduction in cell growth incubated for 72 hrs by MTT assay; type: functional, cell-based; conditions: HT-29, 72 h
# In short: (§1)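 MTT assay on MCF-7, A2780, HT29 and normal MRC5 fibroblast lines (ATCC) grown in DMEM with 10% FBS. Cells exposed to compounds for 72 h, then reduced MTT read at 570 nm.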
# [10] = test system: MCF7; experiment: Antiproliferative activity against human MCF7 cells assessed as reduction in cell growth incubated for 72 hrs by MTT assay; type: functional, cell-based; conditions: MCF7, 72 h; in short: as §1
compound,measurement,setting,value
Cc1ccc(NC(=O)c2ccc(CN3CCN(C)CC3)cc2)cc1Nc1nccc(-c2cccnc2)n1,Activity,[1],34%
same,Activity,[2],-3%
same,Activity,[3],0%
same,Activity,[4],-1%
same,Activity,[5],22%
same,Activity,[6],-10%
same,Activity,[7],14%
same,Activity,[8],49%
CCC1SCC(=O)N1c1c(C#N)c2n(c1C(=O)Nc1ccccc1)CCC2 (stereo not drawn),Activity,[1],-11%
same,Activity,[2],26%
same,Activity,[3],-16%
same,IC50,[9],600 nM
same,Activity,[4],-12%
same,Activity,[5],4%
same,Activity,[6],32%
same,IC50,[10],160 nM
same,Activity,[7],-11%
same,Activity,[8],-23%
CC/C=N/c1c(C#N)c2n(c1C(=O)Nc1ccccc1)CCC2,Activity,[1],-15%
same,Activity,[2],-32%
same,Activity,[3],-23%
same,IC50,[9],200 nM
same,Activity,[4],-24%
same,Activity,[5],-5%
same,Activity,[6],18%
same,IC50,[10],570 nM
same,Activity,[7],4%
same,Activity,[8],-22%
CC(C)C/C=N/c1c(C#N)c2n(c1C(=O)Nc1ccc(Br)cc1)CCC2,Activity,[1],28%
same,Activity,[2],7%
same,Activity,[3],6%
same,IC50,[9],670 nM
same,Activity,[4],-3%
same,Activity,[5],25%
same,Activity,[6],1%
same,IC50,[10],100 nM
same,Activity,[7],-5%
same,Activity,[8],29%
